Screening data deposited in PubChem BioAssay by The Scripps Research Institute Molecular Screening Center.
TAAR1 antag = human TAAR1 antagonism; actives 1.5% (n = 360,000); Q96RJ0; CHO RD-HGA16 TAAR1, Fluo-8 calcium fluorescence, antagonist; inhibition, % at 3 µM;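 active = inhibition above a per-plate cutoff, the mean inhibition of test compounds on that plate plus 3 SD, cut at about 49% in these data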;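 also: 0% = DMSO plus EC80 beta-PEA response and 100% = DMSO alone without agonist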
Target sequence (Q96RJ0 whole entry, looked up): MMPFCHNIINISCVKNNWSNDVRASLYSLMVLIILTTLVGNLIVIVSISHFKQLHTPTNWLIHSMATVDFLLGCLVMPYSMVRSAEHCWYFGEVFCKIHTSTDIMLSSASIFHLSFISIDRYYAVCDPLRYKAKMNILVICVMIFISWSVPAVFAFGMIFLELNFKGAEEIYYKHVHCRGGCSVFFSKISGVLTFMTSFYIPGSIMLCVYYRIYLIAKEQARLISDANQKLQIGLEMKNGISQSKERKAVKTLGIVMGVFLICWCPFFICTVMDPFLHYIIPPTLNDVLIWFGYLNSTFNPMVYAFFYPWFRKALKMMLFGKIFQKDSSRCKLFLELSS
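Material: RD-HGA16 CHO cells with stable hTAAR1 and Gα16; Dosing: single nominal final test compound concentration of 3 µM; Schedule: seeding 17-24 h prior, 75-min 37 °C, 30-min RT dye loading; Detection: kinetic Fluo-8 calcium fluorescence measurement; Measure: % inhibition from peak post-agonist over basal fluorescence ratio; Benchmarks: vehicle and agonist controls.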
V1R ag counter = counter-screen for oxytocin receptor agonists: human V1a receptor agonists. P37288. CHO-V1R cells, Fluo-8 calcium fluorescence, agonist mode; 0% DMSO, 100% 3 nM vasopressin. activation, % at 3 µM. actives 0.25% (n = 320,000). AID 2797;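 active = activation above the mean activation of all tested compounds plus 3 SD, per screening run, cut at about 20% in these data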;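 also: signal is peak over basal fluorescence ratio across a 100 second FLIPR read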
OXTR ag = agonists of human oxytocin receptor | CHO-OTR cells, Fluo-8 calcium fluorescence; normalized: DMSO 0%, oxytocin 100% | activation, % at 3 µM | P30559 | actives 0.32% (n = 320,000);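 active = activation above the mean of all tested compounds plus 3 SD, cutoff set per screening run, cut at about 20% in these data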;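 also: peak over basal fluorescence ratio from a 100 s FLIPR kinetic read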
OXTR potentiate = potentiates the human oxytocin receptor response. P30559. activation, % at 3 µM. CHO-OTR cells, Fluo-8 calcium fluorescence, potentiator mode; 0% = oxytocin EC15, 100% = EC100. AID 2445. actives 0.061% (n = 320,000);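 active = activation above that plate's cutoff, the mean activation of tested compounds plus 3 SD, cut at about 6.6% in these data, passing the limit was not always enough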;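 also: 100% uses oxytocin at 75 nM as the full agonist control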
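Dosing: Single dose, 3.0 µM nominal final compound concentration | Material: Human OTR in CHO cells | Technique: Kinetic Fluo-8 calcium fluorescence | Benchmarks: EC15 oxytocin alone as 0%, 75 nM oxytocin as 100% | Probe or stimulus: Oxytocin at about EC15, sub-maximal agonist stimulus | Incubation: Compound 6 min at room temperature before oxytocin, 100 s read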
TAAR1 ag = agonists of human TAAR1; activation, % at 3 µM; Q96RJ0; CHO RD-HGA16 TAAR1, Fluo-8 calcium fluorescence; vehicle wells 0%, saturating PEA agonist 100%; actives 0.99% (n = 360,000);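 active = activation above the mean activation of all test compounds in the run plus 3 SD, cut at about 38% in these data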
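Test system: RD-HGA16 (CHO) cells co-expressing Gα16 and hTAAR1 / Benchmarks: DMSO vehicle as 0%, PEA at EC100 as 100% / Repeats: no replicates (n 1) / Measure: % activation from peak over basal fluorescence ratio, DMSO-to-PEA scaled / Timing: 17-24 h plating, Fluo-8 75 min 37 °C, 30 min RT / Technique: kinetic Fluo-8 calcium fluorescence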
V1R ag confirm = human V1a receptor agonism, confirmation. shares compounds with V1R ag counter. CHO-V1R cells, Fluo-8 calcium fluorescence, agonist. activation, % at 3 µM. actives 20% (n = 180). AID 434964;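 active = average activation exceeds primary screen hit cutoff, cut at about 21% in these data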;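 also: peak over basal fluorescence ratio during a 100 s FLIPR read; 0% = DMSO only wells and 100% = 3 nM vasopressin wells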
OXTR counter = activates oxytocin receptor in V1a agonist counter-screen; shares compounds with V1R ag counter; CHO-OTR cells, Fluo-8 calcium fluorescence; actives 10% (n = 180); activation, % at 3 µM;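 active = mean activation over three repeats above the cutoff from the earlier oxytocin receptor agonist screen, cut at about 20% in these data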;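 also: peak over minimum fluorescence ratio within a 100 second FLIPR read; 0% = DMSO only wells and 100% = oxytocin high control wells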
* = called active by the depositor; . = no result shown. Most compounds without a hit are left out; they make up all but 2.3% or so of the library.

SMILES	TAAR1 antag	V1R ag counter	OXTR ag	OXTR potentiate	TAAR1 ag	V1R ag confirm	OXTR counter
CCn1c(=O)c(C(=O)NNC(=O)c2cccc(Cl)c2)c(O)c2ccccc21	71*	26*	14	-11	38*	17	11
Nc1c(C(=O)Nc2nccs2)sc2nc(-c3cccs3)cc(C(F)(F)F)c12	31	34*	19	-18	30	24*	34*
CN(C)C(=O)[C@@H]1C[C@H]1[C@@H](NC(=O)OCc1ccccc1)c1ccccc1	3	0	2	-8	3	.	.
O=c1oc2c(-c3ccc([N+](=O)[O-])cc3)cc(O)cc2s1	-18	0	3	-5	7	.	.
Cc1ccc2[nH]c(C(=O)N/N=C/c3ccccc3O)c(C)c2c1	1	22*	5	-16	7	1	0
S=C(NCc1ccc(Cl)cc1)Nc1ccncc1	3	22*	17	-16	15	14	16
Cc1ccc(NC(=O)Nc2c(C)n(C)n(-c3ccccc3)c2=O)cc1	-10	21*	1	-6	1	0	0
CCc1ccc(NC(=O)N(CCCN2CCOCC2)C(C)c2cc3cccc(OC)c3o2)cc1 (stereo not drawn)	-30	22*	-2	4	0	0	-1
CC(C)(C)OC(=O)[C@H](Cc1ccccc1)NC(=O)c1nc[nH]c1C(=O)N1CCN(C(=O)OC(C)(C)C)CC1	27	0	-2	-4	14	.	.
CC(Oc1ccc2ccc(=O)oc2c1)C(=O)N1CCOCC1 (stereo not drawn)	-18	21*	0	0	2	0	0
Cc1ccccc1C(=O)Nc1cccc(NC(=S)NC(=O)c2cccs2)c1	-11	2	-1	-8	4	.	.
CC12CCC(=O)C=C1CCCC2=O (stereo not drawn)	-26	.	.	.	1	.	.
Oc1ccc(N2CCN(c3ncnc4sc(-c5ccccc5)cc34)CC2)cc1	12	.	.	.	-1	.	.
CCOc1cccc(C2C(C(=O)c3ccc(C)o3)=C(O)C(=O)N2c2nccs2)c1 (stereo not drawn)	4	39*	2	-14	2	4	4
C=CCn1c(C)c(/C=C/c2cc[n+](C)cc2)c2ccccc21	-18	25*	7	-15	9	6	10
CNC(=O)c1[nH]cnc1C(=O)Nc1ccccn1	-6	43*	3	-1	5	1	0
O=C(O)CC(CC(=O)Nc1ccc(-n2ccc(C(F)(F)F)n2)cc1)c1ccccc1 (stereo not drawn)	-9	-2	0	-6	11	.	.
COc1ccc(S(=O)(=O)N(C)c2ccc(C(=O)Nc3cccnc3)cc2)cc1	12	2	0	-7	2	.	.
COCC(=O)N(C)[C@H]1C[C@H]2c3[nH]c4c(-c5ccccc5)cccc4c3CCN2C(=O)[C@H]1[C@H](C)O	20	.	.	.	3	.	.
O=C(CCCNc1ccccc1)N/N=C/c1cccs1	-4	2	1	-3	6	.	.
COc1ccc(/C=C\C(=O)O[C@@H]2C(O)C(O[C@@H]3OC(C)[C@H](O[C@@H]4OCC(O[C@H]5O[C@H](CO)[C@@H](O)C(O)C5O)C(O)C4O)C(O)C3O)[C@H](OC(=O)[C@]34CCC(C)(C)C[C@@H]3C3=CCC5[C@@]6(C)CC(O)C(O[C@@H]7OC(CO)C(O)[C@H](O)[C@H]7O)[C@@](C)(C(=O)O)C6CC[C@@]5(C)[C@]3(CO)CC4)O[C@H]2C)cc1 (stereo partly drawn)	.	73*	6	-7	.	79*	44*
CCn1c(=O)c(C(=O)NNC(=O)c2ccccc2Br)c(O)c2ccccc21	8	47*	11	-12	46*	1	1
COC(=O)Cc1cc(=O)[nH]c(/N=C(\N)Nc2ccc(C(C)C)cc2)n1	37	5	3	-25	10	.	.
CC(=O)Nc1cc(-c2cccc(C(=O)NCCO)c2)cn2c(-c3ccc(F)c(Cl)c3)cnc12	5	.	.	.	0	.	.
CC(OC(=O)/C(C#N)=C/c1ccc(N(C)C)cc1)C(=O)N(C)Cc1ccccc1 (stereo not drawn)	43	30*	18	-17	16	32*	19
SMILES	TAAR1 antag	V1R ag counter	OXTR ag	OXTR potentiate	TAAR1 ag	V1R ag confirm	OXTR counter
Cc1ccc(OCc2cc(C(=O)NCc3ccc(OC(F)(F)F)cc3)no2)cn1	48	28*	19	-8	41*	14	21*
CCOC(=O)c1c(NC(=O)CSc2nc3ccc(C)cc3[nH]2)sc2c1CC(C)(C)NC2(C)C	-7	22*	15	-14	18	2	9
COc1ccc(CN2CCC2(C)C(=O)Nc2cccc(NS(C)(=O)=O)c2)c2ccccc12 (stereo not drawn)	-5	.	.	.	7	.	.
CCC(C)(C)c1ccc(OCCCC[n+]2cccc(C)c2C)c(C(C)(C)CC)c1	-16	31*	17	-14	21	7	3
Fc1ccc(CSc2ccc3nnc(-c4cccs4)n3n2)cc1	-5	24*	-1	-10	3	1	0
COc1ccc(OC)c2sc(N(CCCN(C)C)C(=O)c3ccc(S(=O)(=O)N4CCc5ccccc5C4)cc3)nc12	.	2	11	-7	.	.	.
COc1ccccc1-c1csc(NC(=O)c2cc(-c3cccs3)nc3ccccc23)n1	10	0	0	-9	2	.	.
COc1ccc(CCNC(=O)c2cccc(S(=O)(=O)N3CCCCC3)c2)cc1	-22	2	1	2	3	.	.
C=CCN=C1NC(c2ccccc2C(F)(F)F)C(C(=O)OC)=C(C)N1Cc1ccccc1C(F)(F)F (stereo not drawn)	-10	.	.	.	-2	.	.
CCOc1ccc2[nH]c3c(NCCO)ncnc3c2c1	-2	.	.	.	4	.	.
Cc1ccc(CNC(=O)c2cccc3c2C(=O)c2ccc(N4CCCCC4)cc2S3(=O)=O)cc1	71*	22*	14	-5	47*	19	10
COc1ccc(-c2ccc(C3C(C#N)=C(N)Oc4n[nH]c(C)c43)o2)cc1 (stereo not drawn)	39	24*	5	-10	28	6	6
